Active and inactive are the calls of the source. No cut-off for these calls is given here.
Target: Putative P2Y purinoceptor 10 (Mus musculus) (UniProt Q8BFU7)
Experiment: Agonist activity at mouse P2Y10 receptor expressed in McA-RH7777 cells assessed as actin stress fiber formation at 1 uM after 30 mins by confocal microscopy
Format: cell-based
Outline: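 McA-RH7777 cells stably expressing mouse P2Y10, or mock retrovirus-infected, were grown on collagen I and serum-starved 1 h. They were stimulated with 1 μM compound in serum-free DMEM containing 0.01% fatty-acid-free BSA. […] F-actin fibers were imaged by confocal microscopy.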

Sequence of Putative P2Y purinoceptor 10 (Mus musculus) (Q8BFU7 whole entry): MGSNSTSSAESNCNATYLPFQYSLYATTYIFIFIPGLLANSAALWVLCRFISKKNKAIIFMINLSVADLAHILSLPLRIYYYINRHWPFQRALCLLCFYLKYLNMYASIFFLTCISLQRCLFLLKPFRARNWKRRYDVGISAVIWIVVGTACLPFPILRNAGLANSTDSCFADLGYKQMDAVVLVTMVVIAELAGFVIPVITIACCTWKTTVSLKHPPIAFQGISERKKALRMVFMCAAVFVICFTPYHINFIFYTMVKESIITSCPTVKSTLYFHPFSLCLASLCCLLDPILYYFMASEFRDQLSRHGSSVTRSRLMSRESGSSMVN

Row | Activity | SMILES
1 | Active | CCCCCCCCCCCOc1ccccc1CCC(=O)OCC(F)(F)COP(=O)(O)OC[C@H](N)C(=O)O
2 | inactive | CCCCCCCCCCCOc1cccc(CCC(=O)NC[C@@H](O)COP(=O)(O)O[C@@H](C)[C@H](N)C(=O)O)c1
3 | Active | CCCCCCCCCCCOc1ccccc1CCC(=O)OCCCOP(=O)(O)OC[C@H](N)C(=O)O

Row | SMILES | Activity
4 | CCCCCCCC/C=C\CCCCCCCC(=O)OC[C@@H](O)COP(=O)(O)OC[C@H](N)C(=O)O | Active
